Laboratory results reported in ChEMBL document CHEMBL3102848, “Carbamazepine derivatives with P2X4 receptor-blocking activity” (Bioorg Med Chem, 2014).

Target: T1, P2X purinoceptor 2 (Homo sapiens) (UniProt Q9UBL9)
T1 sequence (whole entry): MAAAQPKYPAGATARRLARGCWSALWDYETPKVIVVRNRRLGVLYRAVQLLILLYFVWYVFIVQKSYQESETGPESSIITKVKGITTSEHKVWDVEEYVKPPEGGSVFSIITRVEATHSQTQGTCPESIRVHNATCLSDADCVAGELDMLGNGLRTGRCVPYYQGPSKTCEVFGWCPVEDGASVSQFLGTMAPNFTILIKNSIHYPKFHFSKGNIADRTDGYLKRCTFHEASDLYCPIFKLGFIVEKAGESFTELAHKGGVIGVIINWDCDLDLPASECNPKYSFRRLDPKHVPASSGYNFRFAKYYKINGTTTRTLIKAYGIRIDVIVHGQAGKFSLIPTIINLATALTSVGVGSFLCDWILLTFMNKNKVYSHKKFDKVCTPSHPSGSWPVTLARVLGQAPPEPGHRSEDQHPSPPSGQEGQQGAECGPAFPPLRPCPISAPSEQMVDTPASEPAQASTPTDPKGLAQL
Experiment: Antagonist activity at human P2X2 receptor expressed in human 1321N1 cells assessed as inhibition of ATP-induced cytosolic calcium influx at 100 uM preincubated for 30 mins followed by ATP addition by Fluo-4 AM dye-based fluorescence assay
Assay type: cell-based

| inhibition | SMILES |
| --- | --- |
| 11% | O=C(NC1CCCCC1)N1c2ccccc2C=Cc2ccccc21 |
| 1% | CCN(CC)C(=O)N1c2ccccc2C=Cc2ccccc21 |
| 6% | O=C(N1CCCC1)N1c2ccccc2C=Cc2ccccc21 |
| 4% | O=C(N1CCCCC1)N1c2ccccc2C=Cc2ccccc21 |

Continued, compound first:

| SMILES | inhibition |
| --- | --- |
| CC(C)N(C(=O)N1c2ccccc2C=Cc2ccccc21)C(C)C | 8% |
| CCCN(CCC)C(=O)N1c2ccccc2C=Cc2ccccc21 | -2% |

Target: T2, P2X purinoceptor 4 (Mus musculus, UniProt Q9JJX6)
T2 sequence (Q9JJX6 whole entry): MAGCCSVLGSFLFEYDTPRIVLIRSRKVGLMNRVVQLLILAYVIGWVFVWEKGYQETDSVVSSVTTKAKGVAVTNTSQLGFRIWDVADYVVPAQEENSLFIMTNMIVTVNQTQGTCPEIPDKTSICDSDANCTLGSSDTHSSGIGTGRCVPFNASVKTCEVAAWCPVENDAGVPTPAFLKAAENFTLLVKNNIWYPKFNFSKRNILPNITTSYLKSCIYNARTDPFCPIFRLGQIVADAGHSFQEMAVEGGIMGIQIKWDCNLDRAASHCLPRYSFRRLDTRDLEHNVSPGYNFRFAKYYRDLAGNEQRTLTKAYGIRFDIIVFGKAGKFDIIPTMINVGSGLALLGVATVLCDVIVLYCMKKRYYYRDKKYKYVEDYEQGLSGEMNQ
Experiment: Antagonist activity at mouse P2X4 receptor assessed as inhibition of ATP-induced cytosolic calcium influx preincubated for 30 mins followed by ATP addition by Fluo-4 AM dye-based fluorescence assay

| IC50 | SMILES |
| --- | --- |
| 98.4 µM | O=C(NC1CCCCC1)N1c2ccccc2C=Cc2ccccc21 |
| > 100 µM | CCN(CC)C(=O)N1c2ccccc2C=Cc2ccccc21 |
| 123 µM | O=C(N1CCCC1)N1c2ccccc2C=Cc2ccccc21 |
| 102 µM | O=C(N1CCCCC1)N1c2ccccc2C=Cc2ccccc21 |

Further lines, the compound ahead of its results:

| SMILES | IC50 |
| --- | --- |
| CC(C)N(C(=O)N1c2ccccc2C=Cc2ccccc21)C(C)C | 14.9 µM |
| CCCN(CCC)C(=O)N1c2ccccc2C=Cc2ccccc21 | > 100 µM |

Target: T3, P2X purinoceptor 1 (Homo sapiens, UniProt P51575)
T3 sequence (P51575 whole entry): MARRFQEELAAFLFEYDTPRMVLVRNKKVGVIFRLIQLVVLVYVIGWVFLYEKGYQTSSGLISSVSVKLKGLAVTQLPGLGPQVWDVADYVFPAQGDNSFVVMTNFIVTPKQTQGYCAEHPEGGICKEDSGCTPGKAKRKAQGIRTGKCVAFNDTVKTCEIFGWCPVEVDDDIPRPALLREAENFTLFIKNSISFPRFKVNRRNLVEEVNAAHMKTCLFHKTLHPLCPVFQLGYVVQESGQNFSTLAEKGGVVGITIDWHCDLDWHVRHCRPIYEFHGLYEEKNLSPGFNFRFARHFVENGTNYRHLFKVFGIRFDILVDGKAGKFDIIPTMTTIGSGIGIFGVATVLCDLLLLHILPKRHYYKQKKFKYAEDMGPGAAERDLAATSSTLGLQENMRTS
Experiment: Antagonist activity at human P2X1 receptor expressed in human 1321N1 cells assessed as inhibition of ATP-induced cytosolic calcium influx preincubated for 30 mins followed by ATP addition by Fluo-4 AM dye-based fluorescence assay
Assay type: cell-based

| IC50 | SMILES |
| --- | --- |
| 69.6 µM | O=C(NC1CCCCC1)N1c2ccccc2C=Cc2ccccc21 |
| 25.2 µM | CCN(CC)C(=O)N1c2ccccc2C=Cc2ccccc21 |
| 68.8 µM | O=C(N1CCCC1)N1c2ccccc2C=Cc2ccccc21 |
| 20.7 µM | O=C(N1CCCCC1)N1c2ccccc2C=Cc2ccccc21 |

Continued, compound first:

| SMILES | IC50 |
| --- | --- |
| CC(C)N(C(=O)N1c2ccccc2C=Cc2ccccc21)C(C)C | 5.32 µM |
| CCCN(CCC)C(=O)N1c2ccccc2C=Cc2ccccc21 | 4.55 µM |

Target: T4, P2X purinoceptor 4 (Homo sapiens, UniProt Q99571)
T4 sequence (Q99571 whole entry): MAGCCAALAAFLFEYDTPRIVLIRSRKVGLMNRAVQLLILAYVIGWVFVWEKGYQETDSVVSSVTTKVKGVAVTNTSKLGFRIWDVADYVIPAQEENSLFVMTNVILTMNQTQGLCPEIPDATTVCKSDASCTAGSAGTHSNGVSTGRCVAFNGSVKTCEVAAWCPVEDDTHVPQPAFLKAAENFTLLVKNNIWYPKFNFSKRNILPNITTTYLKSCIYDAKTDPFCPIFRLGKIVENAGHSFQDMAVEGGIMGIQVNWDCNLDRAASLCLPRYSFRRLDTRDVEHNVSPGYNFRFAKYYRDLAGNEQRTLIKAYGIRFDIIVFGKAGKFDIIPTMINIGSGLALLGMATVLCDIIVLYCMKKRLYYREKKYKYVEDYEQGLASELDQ
Experiment: Antagonist activity at human P2X4 receptor expressed in human 1321N1 cells assessed as inhibition of ATP-induced cytosolic calcium influx preincubated for 30 mins followed by ATP addition by Fluo-4 AM dye-based fluorescence assay
Assay type: cell-based
Outline: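 Human P2X4 stably transfected into 1321N1 astrocytoma cells. Inhibition of ATP-induced calcium influx measured as in earlier work. Compounds were first screened at a single high concentration, chosen according to their solubility.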

| IC50 | SMILES |
| --- | --- |
| 33.8 µM | O=C(NC1CCCCC1)N1c2ccccc2C=Cc2ccccc21 |
| 11.4 µM | CCN(CC)C(=O)N1c2ccccc2C=Cc2ccccc21 |
| 34.1 µM | O=C(N1CCCC1)N1c2ccccc2C=Cc2ccccc21 |
| 13.7 µM | O=C(N1CCCCC1)N1c2ccccc2C=Cc2ccccc21 |

Further lines, the compound ahead of its results:

| SMILES | IC50 |
| --- | --- |
| CC(C)N(C(=O)N1c2ccccc2C=Cc2ccccc21)C(C)C | 3.44 µM |
| CCCN(CCC)C(=O)N1c2ccccc2C=Cc2ccccc21 | 7.78 µM |

Target: T5, P2X purinoceptor 3 (Homo sapiens, UniProt P56373)
T5 sequence (P56373 whole entry): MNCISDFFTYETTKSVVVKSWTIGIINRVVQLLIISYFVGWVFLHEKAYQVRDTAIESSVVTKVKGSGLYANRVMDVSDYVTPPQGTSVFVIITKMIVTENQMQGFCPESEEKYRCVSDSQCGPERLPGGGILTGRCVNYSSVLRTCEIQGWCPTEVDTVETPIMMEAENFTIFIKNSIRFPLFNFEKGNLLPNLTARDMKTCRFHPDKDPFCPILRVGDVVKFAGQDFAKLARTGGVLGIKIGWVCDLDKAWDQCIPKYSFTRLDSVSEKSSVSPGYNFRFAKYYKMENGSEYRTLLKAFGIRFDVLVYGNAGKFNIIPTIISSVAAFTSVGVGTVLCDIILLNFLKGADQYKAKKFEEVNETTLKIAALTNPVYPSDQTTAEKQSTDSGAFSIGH
Experiment: Antagonist activity at human P2X3 receptor expressed in human 1321N1 cells assessed as inhibition of ATP-induced cytosolic calcium influx preincubated for 30 mins followed by ATP addition by Fluo-4 AM dye-based fluorescence assay
Assay type: cell-based

| IC50 | SMILES |
| --- | --- |
| 28 µM | O=C(NC1CCCCC1)N1c2ccccc2C=Cc2ccccc21 |
| 14.2 µM | CCN(CC)C(=O)N1c2ccccc2C=Cc2ccccc21 |
| 29.8 µM | O=C(N1CCCC1)N1c2ccccc2C=Cc2ccccc21 |
| 7.98 µM | O=C(N1CCCCC1)N1c2ccccc2C=Cc2ccccc21 |

Continued, compound first:

| SMILES | IC50 |
| --- | --- |
| CC(C)N(C(=O)N1c2ccccc2C=Cc2ccccc21)C(C)C | 7.18 µM |
| CCCN(CCC)C(=O)N1c2ccccc2C=Cc2ccccc21 | 15.2 µM |

Target: T6, P2X purinoceptor 2 (Homo sapiens, UniProt Q9UBL9)
T6 sequence (Q9UBL9 whole entry): T1 sequence (whole entry)
Experiment: Antagonist activity at human P2X2 receptor expressed in human 1321N1 cells assessed as inhibition of ATP-induced cytosolic calcium influx preincubated for 30 mins followed by ATP addition by Fluo-4 AM dye-based fluorescence assay
Assay type: cell-based

| IC50 | SMILES |
| --- | --- |
| > 100 µM | O=C(NC1CCCCC1)N1c2ccccc2C=Cc2ccccc21 |
| > 100 µM | CCN(CC)C(=O)N1c2ccccc2C=Cc2ccccc21 |
| > 100 µM | O=C(N1CCCC1)N1c2ccccc2C=Cc2ccccc21 |
| > 100 µM | O=C(N1CCCCC1)N1c2ccccc2C=Cc2ccccc21 |

Continued, compound first:

| SMILES | IC50 |
| --- | --- |
| CC(C)N(C(=O)N1c2ccccc2C=Cc2ccccc21)C(C)C | > 100 µM |
| CCCN(CCC)C(=O)N1c2ccccc2C=Cc2ccccc21 | > 100 µM |
